Data as given in ChEMBL document CHEMBL1781947, “Structure-activity studies on the nociceptin/orphanin FQ receptor antagonist 1-benzyl-N-{3-[spiroisobenzofuran-1(3H),4'-piperidin-1-yl]propyl} pyrrolidine-2-carboxamide” (Bioorg Med Chem, 2009).
The source made the active and inactive calls.

Assays:
Nociceptin receptor [1] = target: T1, Nociceptin receptor (Homo sapiens, UniProt P41146); experiment: Displacement of [3H]N/OFQ from human recombinant NOP receptor expressed in CHO cells; type: cell-based
How it was run: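 Membranes from CHO cells expressing human NOP, prepared in 50 mM Tris-HCl, 5 mM Mg2+ pH 7.4. Incubation: 5 µg protein, ~200 pM [3H]N/OFQ, 10 µM peptidase inhibitors (amastatin, bestatin, captopril, phosphoramidon), 0.5% BSA, increasing competitor concentrations, 1 h at room temperature. Nonspecific binding defined with 1 µM unlabeled N/OFQ. Filtration onto 0.5% PEI-soaked GF/B filters; pKi reported.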

Mus musculus [2] = experiment: Effect on N/OFQ-induced antinociceptive activity in Swiss albino mouse at 1 mg/kg, ip administered 30 mins before 1 nmol, it N/OFQ challenge by tail withdrawal latency test; type: functional, organism-based; design: dose 1 mg/kg
Mus musculus [3] = experiment: Effect on N/OFQ-induced pronociciceptive activity in Swiss albino mouse at 1 mg/kg, ip administered 30 mins before 1 nmol, icv N/OFQ challenge by tail withdrawal latency test; type: functional, organism-based; design: dose 1 mg/kg
Mus musculus [4] = experiment: Effect on N/OFQ-induced pronociciceptive activity in Swiss albino mouse at 10 mg/kg, ip administered 30 mins before 1 nmol, icv N/OFQ challenge by tail withdrawal latency test; type: functional, organism-based; design: dose 10 mg/kg
How it was run: (§1)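 Male Swiss albino mice (25–30 g), distal half of the tail dipped in 48 °C water, 20 s cutoff, observer blind to treatment. Test agent 10 mg/kg ip in 2% DMSO/10% encapsin, 30 min before 1 nmol N/OFQ or saline given icv (2 µl) or i.t. (5 µl). Latency read before and 5, 15, 30 and 60 min after injection. Four mice per group, repeated four times (n=16).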

Mus musculus [5] = experiment: Effect on N/OFQ-induced antinociceptive activity in Swiss albino mouse at 10 mg/kg, ip administered 30 mins before 1 nmol, it N/OFQ challenge by tail withdrawal latency test; type: functional, organism-based; design: dose 10 mg/kg; how it was run: as §1
Nociceptin receptor [6] = target: T1, Nociceptin receptor; experiment: Antagonist activity at human recombinant NOP expressed in expressed on CHO cells co-expressing Galphaqi5 chimeric protein assessed as inhibition of NOPN/OFQ-stimulated calcium mobilization; type: functional, cell-based
How it was run: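 CHO cells stably co-expressing hNOP and Gαqi5, 40,000 cells/well, loaded 24 h later with Fluo-4 AM 3 µM, probenecid 2.5 mM, pluronic 0.01% for 30 min at 37 °C. Assay buffer HBSS/20 mM HEPES with probenecid and Brilliant Black. Fluorescence read at room temperature. Antagonist inhibition of 10 nM N/OFQ response. pKb derived from IC50 via the Kb equation. Four experiments in duplicate.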

Nociceptin receptor [7] = target: Nociceptin receptor (Mus musculus, UniProt P35377); experiment: Antagonist activity at nociceptin receptor in Swiss mouse vas deferens assessed as inhibition of electrically evoked twitches; type: functional, tissue-based; conditions: read-out: pA2 (converted)
How it was run: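 Vas deferens from male Swiss mice (30–35 g), field-stimulated with supramaximal 1 ms pulses at 0.05 Hz. Twitches recorded isotonically after 60 min equilibration. Cumulative N/OFQ curves run in 0.5 log steps, without or with antagonist pre-incubated 15 min. pA2 from Schild analysis. At least four experiments.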

Nociceptin receptor [8] = target: T1, Nociceptin receptor; experiment: Antagonist activity at human recombinant NOP expressed in CHO cells by [35S]GTPgammaS binding assay; type: functional, cell-based; conditions: read-out: pA2 (converted)
How it was run: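 Membranes from CHO cells stably expressing human NOP, prepared in 50 mM Tris-HCl, 0.2 mM EGTA pH 7.4; 20 µg protein with MgCl2 1 mM, NaCl 100 mM, bacitracin 0.15 mM, peptidase inhibitors, GDP 100 µM, ~150 pM [35S]GTPγS. Antagonist preincubated 15 min at 30 °C, then N/OFQ concentration-response 1 h at 30 °C; filtration without PEI. pA2 from Schild analysis.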

Mu-type opioid receptor [9] = target: T2, Mu-type opioid receptor (Homo sapiens, UniProt P35372); experiment: Displacement of [3H]DPN from human recombinant mu-type opioid receptor expressed in CHO cell membranes; type: cell-based
[10] = target: T3, Delta-type opioid receptor (Homo sapiens, UniProt P41143); experiment: Displacement of [3H]DPN from human recombinant delta-type opioid receptor expressed in CHO cell membranes
How it was run: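 CHO membranes expressing human DOP (25 µg protein) incubated 1 h at room temperature in 50 mM Tris-HCl pH 7.4, 0.5% BSA, ~0.7 nM [3H]diprenorphine with increasing test concentrations. Filtration through PEI-soaked GF/B filters, scintillation counting. Four separate experiments.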

[11] = target: T4, Kappa-type opioid receptor (Homo sapiens, UniProt P41145); experiment: Displacement of [3H]DPN from human recombinant kappa-type opioid receptor expressed in CHO cell membranes; type: cell-based
[12] = target: T4, Kappa-type opioid receptor; conditions: CHO
[13] = target: Nociceptin receptor (Rattus norvegicus) (UniProt P35370); conditions: Sprague-Dawley, Vas deferens
[14] = target: Nociceptin receptor (Cavia porcellus) (UniProt P47748); conditions: Albino, Ileum
Mu-type opioid receptor [15] = target: T2, Mu-type opioid receptor; conditions: CHO
[16] = target: T3, Delta-type opioid receptor; conditions: CHO

T1 sequence (P41146 whole entry): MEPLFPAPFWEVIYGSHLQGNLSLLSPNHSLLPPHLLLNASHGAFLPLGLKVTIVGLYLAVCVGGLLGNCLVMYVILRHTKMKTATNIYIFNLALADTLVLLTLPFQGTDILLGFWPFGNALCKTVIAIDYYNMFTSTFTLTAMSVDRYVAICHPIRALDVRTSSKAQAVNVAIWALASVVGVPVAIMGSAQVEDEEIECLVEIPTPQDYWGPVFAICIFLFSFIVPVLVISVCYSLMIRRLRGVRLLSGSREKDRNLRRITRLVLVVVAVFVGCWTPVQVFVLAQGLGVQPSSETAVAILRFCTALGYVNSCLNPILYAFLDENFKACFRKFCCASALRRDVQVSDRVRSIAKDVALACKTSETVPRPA
T3 sequence (P41143 whole entry): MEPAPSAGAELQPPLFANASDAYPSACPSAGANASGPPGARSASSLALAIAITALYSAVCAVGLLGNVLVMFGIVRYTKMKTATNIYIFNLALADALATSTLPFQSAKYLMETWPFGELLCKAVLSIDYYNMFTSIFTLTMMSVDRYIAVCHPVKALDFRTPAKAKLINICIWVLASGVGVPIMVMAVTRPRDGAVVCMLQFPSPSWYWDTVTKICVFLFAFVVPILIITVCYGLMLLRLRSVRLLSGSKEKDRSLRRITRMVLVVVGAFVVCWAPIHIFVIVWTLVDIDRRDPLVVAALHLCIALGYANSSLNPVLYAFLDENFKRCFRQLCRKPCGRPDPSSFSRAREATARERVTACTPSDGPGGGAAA
T4 sequence (P41145 whole entry): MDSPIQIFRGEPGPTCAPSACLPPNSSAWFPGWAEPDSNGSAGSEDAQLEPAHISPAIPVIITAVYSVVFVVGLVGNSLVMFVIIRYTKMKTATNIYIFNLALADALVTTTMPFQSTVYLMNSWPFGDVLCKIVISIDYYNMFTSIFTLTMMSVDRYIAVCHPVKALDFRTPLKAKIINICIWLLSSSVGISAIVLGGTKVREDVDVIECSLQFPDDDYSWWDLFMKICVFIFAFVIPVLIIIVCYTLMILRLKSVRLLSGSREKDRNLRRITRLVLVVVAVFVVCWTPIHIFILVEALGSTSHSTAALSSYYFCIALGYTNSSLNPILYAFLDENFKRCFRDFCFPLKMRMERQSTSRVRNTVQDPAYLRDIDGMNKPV
Nociceptin receptor (Mus musculus, UniProt P35377), sequence (P35377 whole entry): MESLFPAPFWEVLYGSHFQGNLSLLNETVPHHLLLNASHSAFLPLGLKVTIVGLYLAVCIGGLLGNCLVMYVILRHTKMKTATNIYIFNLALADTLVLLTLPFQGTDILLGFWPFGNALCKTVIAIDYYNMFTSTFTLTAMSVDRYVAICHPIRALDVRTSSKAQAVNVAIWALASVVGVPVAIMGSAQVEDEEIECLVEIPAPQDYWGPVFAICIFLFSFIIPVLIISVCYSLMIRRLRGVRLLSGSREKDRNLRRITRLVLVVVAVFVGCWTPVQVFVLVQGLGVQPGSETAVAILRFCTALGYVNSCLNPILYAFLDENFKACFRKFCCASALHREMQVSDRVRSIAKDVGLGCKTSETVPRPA
T2 sequence (P35372 whole entry): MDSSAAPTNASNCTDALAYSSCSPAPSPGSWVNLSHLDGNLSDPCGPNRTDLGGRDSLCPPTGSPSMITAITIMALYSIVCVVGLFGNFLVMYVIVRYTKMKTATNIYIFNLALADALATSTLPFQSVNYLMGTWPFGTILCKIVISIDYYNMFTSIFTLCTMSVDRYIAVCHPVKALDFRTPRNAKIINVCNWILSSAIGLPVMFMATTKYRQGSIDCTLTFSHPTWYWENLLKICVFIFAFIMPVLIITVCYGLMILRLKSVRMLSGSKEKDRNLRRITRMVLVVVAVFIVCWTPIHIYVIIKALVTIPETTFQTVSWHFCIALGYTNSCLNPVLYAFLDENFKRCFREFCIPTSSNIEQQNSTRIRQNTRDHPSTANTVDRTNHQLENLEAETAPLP
Nociceptin receptor (Rattus norvegicus), sequence (P35370 whole entry): as the sequence (P35377 whole entry) above, with F9Y, A335S counted along it
Nociceptin receptor (Cavia porcellus), sequence (P47748 whole entry): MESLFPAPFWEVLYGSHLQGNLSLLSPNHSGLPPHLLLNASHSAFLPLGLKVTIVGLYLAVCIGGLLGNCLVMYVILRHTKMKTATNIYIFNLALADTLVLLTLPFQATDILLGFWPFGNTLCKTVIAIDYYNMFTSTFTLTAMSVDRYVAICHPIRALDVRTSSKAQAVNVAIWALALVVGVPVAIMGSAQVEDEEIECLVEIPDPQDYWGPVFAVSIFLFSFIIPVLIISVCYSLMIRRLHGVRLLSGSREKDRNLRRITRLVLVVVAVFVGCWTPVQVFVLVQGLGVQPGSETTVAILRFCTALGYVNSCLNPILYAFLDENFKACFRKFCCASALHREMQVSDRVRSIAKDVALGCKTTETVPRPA

SMILES: O=C(NCCCN1CCC(c2c(Cl)cccc2Cl)CC1)[C@@H]1CCCN1Cc1ccccc1
- Ki (Nociceptin receptor [1]): 0.0832 µM

SMILES: O=C(OCCCN1CCC2(CC1)OCc1ccccc12)[C@H]1CCCN1Cc1ccccc1
- Ki (Nociceptin receptor [1]): 0.107 µM

SMILES: N[C@@H](Cc1ccccc1)C(=O)NCCCN1CCC2(CC1)OCc1ccccc12
- Ki (Nociceptin receptor [1]): 0.0589 µM

SMILES: c1ccc(CN2CCC[C@@H]2COCCCN2CCC3(CC2)OCc2ccccc23)cc1
- Ki (Nociceptin receptor [1]): 0.158 µM

SMILES: c1ccc(CN2CCC[C@@H]2CNCCCN2CCC3(CC2)OCc2ccccc23)cc1
- Ki (Nociceptin receptor [1]): 0.049 µM

SMILES: C(=C[C@H]1CCCN1Cc1ccccc1)CCCN1CCC2(CC1)NCc1ccccc12
- Ki (Nociceptin receptor [1]): > 10 µM

SMILES: Cc1cccc2c1CC[C@H](CN1CCC(c3c(Cl)cccc3Cl)CC1)C[C@@H]2O
- Activity (Mus musculus [2]): Active
- Activity (Mus musculus [3]): Active

SMILES: O=C(CNCc1ccccc1)NCCCN1CCC2(CC1)OCc1ccccc12
- Ki (Nociceptin receptor [1]): 0.0603 µM

SMILES: N[C@H](Cc1ccccc1)C(=O)NCCCN1CCC2(CC1)OCc1ccccc12
- Ki (Nociceptin receptor [1]): 0.0589 µM

SMILES: O=C(NCCCN1CCC2(CC1)OCc1ccccc12)[C@H]1CCCN1Cc1ccccc1
- Activity (Mus musculus [4]): Active
- Activity (Mus musculus [5]): Active
- Ki (Nociceptin receptor [1]): 0.00024 µM
- pKb (Nociceptin receptor [6]): 9.03
- Kb (Nociceptin receptor [7]): 0.00575 µM

SMILES: O=C(NCCCN1CCC(c2c(Cl)cccc2Cl)CC1)[C@H]1CCCN1Cc1ccccc1
- Activity (Mus musculus [4]): inactive
- Activity (Mus musculus [5]): inactive
- Ki (Nociceptin receptor [1]): 0.000724 µM
- Kb (Nociceptin receptor [8]): 0.000123 µM
- pKb (Nociceptin receptor [6]): 8.47
- Kb (Nociceptin receptor [7]): 0.01 µM
- Ki (Mu-type opioid receptor [9]): 0.191 µM
- Ki [10]: > 1 µM
- Ki [11]: 0.316 µM
- pKb [12]: < 6
- pKb [13]: 8.06
- pKb [14]: 8.84
- pKb (Mu-type opioid receptor [15]): 6.11
- pKb [16]: < 6

SMILES: CN(CCCN1CCC2(CC1)OCc1ccccc12)C(=O)[C@H]1CCCN1Cc1ccccc1
- Ki (Nociceptin receptor [1]): 1.15 µM
